Data as given in ChEMBL document CHEMBL1142087 (Antimicrob Agents Chemother, 2007).

How the values were obtained:
[1] = Cytotoxicity against MDCK cells; assay type: cell-based, Canis lupus familiaris; conditions: dog
How it was run: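 MDCK cells in MEM were exposed to eight test concentrations in half-log10 steps at 37°C. Untreated toxicity and normal-medium controls were included. CC50 was taken as the 50% cytotoxic concentration. Results are from two to five experiments.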

[2] = tested on: Mus musculus; assay: Effect on weight change in BALB/c mouse at 100 mg/kg/day, po qid measured after 18 hrs of final treatment; assay type: ADME, organism-based; set-up: route oral; conditions: in vivo
How it was run: (§1)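 Uninfected toxicity-control BALB/c mice, 3 per dose, were dosed orally on the same schedule as infected groups. Each mouse was weighed before treatment and 18 h after the last dose. Weight change is the difference. Mice were watched for overt toxicity and death for 21 days.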

[3] = tested on: Mus musculus; assay: Effect on weight change in BALB/c mouse at 33 mg/kg/day, po qid measured after 18 hrs of final treatment; assay type: ADME, organism-based; set-up: route oral; conditions: in vivo; how it was run: as §1
[4] = tested on: Mus musculus; assay: Toxicity in BALB/c mouse assessed as survival at 300 mg/kg/day, po once daily; assay type: organism-based; set-up: route oral; conditions: in vivo
How it was run: (§2)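 Uninfected female BALB/c toxicity controls (18–21 g), 3 mice per dose, were run in parallel with the infection studies and received 5-day oral treatment. Body weight was taken before treatment and 18 h after the last dose.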

[5] = tested on: Mus musculus; assay: Toxicity in BALB/c mouse assessed as survival at 100 mg/kg/day, po once daily; assay type: organism-based; set-up: route oral; conditions: in vivo; how it was run: as §2
[6] = tested on: Mus musculus; assay: Toxicity in BALB/c mouse assessed as survival at 30 mg/kg/day, po once daily; assay type: organism-based; set-up: route oral; conditions: in vivo; how it was run: as §2
[7] = tested on: Mus musculus; assay: Toxicity in BALB/c mouse assessed as survival at 10 mg/kg/day, po once daily; assay type: organism-based; set-up: route oral; conditions: in vivo; how it was run: as §2
[8] = tested on: Mus musculus; assay: Toxicity in BALB/c mouse assessed as survival at 3 mg/kg/day, po once daily; assay type: organism-based; set-up: route oral; conditions: in vivo; how it was run: as §2
[9] = tested on: Mus musculus; assay: Effect on weight change in BALB/c mouse at 300 mg/kg/day, po once daily for 5 days measured after 18 hrs of final treatment; assay type: ADME, organism-based; set-up: route oral; conditions: in vivo; how it was run: as §1
[10] = tested on: Mus musculus; assay: Effect on weight change in BALB/c mouse at 100 mg/kg/day, po once daily for 5 days measured after 18 hrs of final treatment; assay type: ADME, organism-based; set-up: route oral; conditions: in vivo; how it was run: as §1
[11] = tested on: Mus musculus; assay: Effect on weight change in BALB/c mouse at 30 mg/kg/day, po once daily for 5 days measured after 18 hrs of final treatment; assay type: ADME, organism-based; set-up: route oral; conditions: in vivo; how it was run: as §1
[12] = tested on: Mus musculus; assay: Effect on weight change in BALB/c mouse at 10 mg/kg/day, po once daily for 5 days measured after 18 hrs of final treatment; assay type: ADME, organism-based; set-up: route oral; conditions: in vivo; how it was run: as §1
[13] = tested on: Mus musculus; assay: Effect on weight change in BALB/c mouse at 3 mg/kg/day, po once daily for 5 days measured after 18 hrs of final treatment; assay type: ADME, organism-based; set-up: route oral; conditions: in vivo; how it was run: as §1
[14] = tested on: Mus musculus; assay: Toxicity in BALB/c mouse assessed as survival at 300 mg/kg/day, po qid for 5 days; assay type: organism-based; set-up: route oral; conditions: in vivo, 120 h; how it was run: as §2
[15] = tested on: Mus musculus; assay: Toxicity in BALB/c mouse assessed as survival at 100 mg/kg/day, po qid for 5 days; assay type: organism-based; set-up: route oral; conditions: in vivo, 120 h; how it was run: as §2
[16] = tested on: Mus musculus; assay: Toxicity in BALB/c mouse assessed as survival at 33 mg/kg/day, po qid for 5 days; assay type: organism-based; set-up: route oral; conditions: in vivo, 120 h; how it was run: as §2
[17] = tested on: Mus musculus; assay: Effect on weight change in BALB/c mouse at 300 mg/kg/day, po qid measured after 18 hrs of final treatment; assay type: ADME, organism-based; set-up: route oral; conditions: in vivo; how it was run: as §1
[18] = tested on: Mus musculus; assay: Toxicity in BALB/c mouse assessed as survival at 300 mg/kg/day, po twice daily; assay type: organism-based; set-up: route oral; conditions: in vivo; how it was run: as §2
[19] = tested on: Mus musculus; assay: Toxicity in BALB/c mouse assessed as survival at 100 mg/kg/day, po twice daily; assay type: organism-based; set-up: route oral; conditions: in vivo; how it was run: as §2
[20] = tested on: Mus musculus; assay: Toxicity in BALB/c mouse assessed as survival at 30 mg/kg/day, po twice daily; assay type: organism-based; set-up: route oral; conditions: in vivo; how it was run: as §2
[21] = tested on: Mus musculus; assay: Toxicity in BALB/c mouse assessed as survival at 10 mg/kg/day, po twice daily; assay type: organism-based; set-up: route oral; conditions: in vivo; how it was run: as §2
[22] = tested on: Mus musculus; assay: Toxicity in BALB/c mouse assessed as survival at 3 mg/kg/day, po twice daily; assay type: organism-based; set-up: route oral; conditions: in vivo; how it was run: as §2
[23] = tested on: Mus musculus; assay: Effect on weight change in BALB/c mouse at 300 mg/kg/day, po twice daily for 5 days measured after 18 hrs of final treatment; assay type: ADME, organism-based; set-up: route oral; conditions: in vivo; how it was run: as §1
[24] = tested on: Mus musculus; assay: Effect on weight change in BALB/c mouse at 100 mg/kg/day, po twice daily for 5 days measured after 18 hrs of final treatment; assay type: ADME, organism-based; set-up: route oral; conditions: in vivo; how it was run: as §1
[25] = tested on: Mus musculus; assay: Effect on weight change in BALB/c mouse at 30 mg/kg/day, po twice daily for 5 days measured after 18 hrs of final treatment; assay type: ADME, organism-based; set-up: route oral; conditions: in vivo; how it was run: as §1
[26] = tested on: Mus musculus; assay: Effect on weight change in BALB/c mouse at 10 mg/kg/day, po twice daily for 5 days measured after 18 hrs of final treatment; assay type: ADME, organism-based; set-up: route oral; conditions: in vivo; how it was run: as §1
[27] = tested on: Mus musculus; assay: Effect on weight change in BALB/c mouse at 3 mg/kg/day, po twice daily for 5 days measured after 18 hrs of final treatment; assay type: ADME, organism-based; set-up: route oral; conditions: in vivo; how it was run: as §1
[28] = tested on: Influenza A virus; assay: Inhibition of influenza A virus (A/duck/Minnesota/1525/1981 (H5N1)) replication in MDCK cells by virus yield reduction assay; assay type: functional
[29] = tested on: Influenza A virus; assay: Inhibition of Influenza A virus (A/gull/Pennsylvania/4175/83 (H5N1)) replication in MDCK cells by virus yield reduction assay; assay type: functional

With NC(=O)c1nc(F)c[nH]c1=O [FAVIPIRAVIR] the CC50 [1] was > 641 µM, the Activity [2] was 1.1 g and the Activity [3] was 0.2 g. The Activity [4] was “Non-toxic”, the Activity [5] was “Non-toxic” and the Activity [6] was “Non-toxic”. For the same compound, the Activity [7] was “Non-toxic”, the Activity [8] was “Non-toxic” and the Activity [9] was 0.4 g. It also gave an Activity [10] of 0.4 g, an Activity [11] of 0.7 g and an Activity [12] of 0.6 g. The Activity [13] was 0.3 g, the Activity [14] was “Non-toxic” and the Activity [15] was “Non-toxic”. The Activity [16] was “Non-toxic”, the Activity [17] was 0.6 g and the Activity [18] was “Non-toxic”. The Activity [19] was “Non-toxic”, the Activity [20] was “Non-toxic” and the Activity [21] was “Non-toxic”. For the same compound, the Activity [22] was “Non-toxic”, the Activity [23] was 0.2 g and the Activity [24] was 1 g. For the same compound, the Activity [25] was 0.1 g, the Activity [26] was 0.1 g and the Activity [27] was 0.8 g.
With NC(=O)c1ncn([C@@H]2O[C@H](CO)[C@@H](O)[C@H]2O)n1 [RIBAVIRIN] the EC90 [28] was 20.1 µM, the EC90 [29] was 32 µM and the CC50 [1] was 2340 µM.
In the case of CC(=O)N[C@H]1[C@H]([C@H](O)[C@H](O)CO)OC(C(=O)O)=C[C@@H]1NC(=N)N [ZANAMIVIR], the EC90 [28] is reported as 0.96 µM, the EC90 [29] is reported as 1.23 µM and the CC50 [1] is reported as > 3610 µM.
